Experiments:
[1] = Selectivity index, ratio of EC50 for human MCF10A cells under UV irradiation at 1.5 J/cm2 to EC50 for human MCF7 cells under UV irradiation at 1.5 J/cm2; assay type: toxicity; conditions: MCF10A cells versus MCF7 cells, read-out: Ratio EC50
Outline: (§1)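 SI is the EC50 under irradiation in non-tumor MCF10A cells divided by the EC50 under irradiation in the tumor line. Both were MTT read-outs 72 h after 1.5 J/cm² at 365 nm.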

[2] = Dark toxicity against human MCF10A cells preincubated for 5 mins followed by compound washout and measured after 72 hrs by MTT assay; assay type: cell-based, MCF-10A
Outline: (§2)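 Cells were plated and allowed to attach overnight. Compounds were diluted in DMSO (0.5% final), with each concentration in triplicate, and applied for 5 min. Cells were then washed in PBS and given fresh medium. Without irradiation, cells were held 72 h at up to 50 μM. MTT (5 mg/mL stock) was added for 4 h, crystals were dissolved in SDS/HCl overnight, and absorbance was read at 540 nm. CC50 is the concentration killing 50% of cells, taken as the mean of at least three experiments.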

[3] = tested on: MCF7; assay: Cell cycle arrest in human MCF7 cells assessed as accumulation of cells at G0/G1 phase at EC50 after 24 hrs under UV-irradiation by propidium iodide staining-based flow cytometric analysis (reference value: 44.2%); assay type: functional
[4] = Selectivity index, ratio of EC50 for human MCF10A cells under UV irradiation at 1.5 J/cm2 to EC50 for human HT-29 cells under UV irradiation at 1.5 J/cm2; assay type: toxicity; conditions: MCF10A cells versus HT-29 cells, read-out: Ratio EC50; outline: as §1
[5] = tested on: MCF7; assay: Phototoxicity index, ratio of CC50 for human MCF7 cells to EC50 for human MCF7 cells under UV irradiation at 1.5 J/cm2
[6] = Drug localization in cytoplasm of human MCF7 cells at 2 uM measured after 30 to 60 mins by confocal microscopic analysis; assay type: ADME, subcellular; conditions: mcf7, 2 µM
[7] = tested on: MCF7; assay: Induction of ROS generation in human MCF7 cells at 0.5 to 2 uM preincubated for 30 mins followed by irradiation at 1.5 J/cm2 for 2 hrs by H2DCFDA probe-based fluorescence assay (reference value: 100%); assay type: functional
Outline: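 MCF7 cells (3x10⁴) were plated 24 h ahead to reach 80–90% confluence. Compounds were applied for 30 min in phenol-red-free, serum-free medium, and H2DCFDA (10 µM) was added 15 min before irradiation (1.5 J/cm², ~365 nm) or no irradiation. DCF fluorescence (485/535 nm) was read 2 h after light and expressed relative to untreated controls (100%). PMA (400 nM) served as positive control; three independent experiments.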

[8] = Dark toxicity against human A375 cells preincubated for 5 mins followed by compound washout and measured after 72 hrs by MTT assay; assay type: cell-based, A-375; outline: as §2
[9] = Selectivity index, ratio of EC50 for human MCF10A cells under UV irradiation at 1.5 J/cm2 to EC50 for human A375 cells under UV irradiation at 1.5 J/cm2; assay type: toxicity; conditions: MCF10A cells versus A375 cells, read-out: Ratio EC50; outline: as §1
[10] = tested on: A-375; assay: Phototoxicity against human A375 cells preincubated for 5 mins followed by compound washout and subsequent UV irradiation at 1.5 J/cm2 for 5 mins measured after 72 hrs by MTT assay; assay type: functional, cell-based; conditions: A-375, light or radiation study
Outline: (§3)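 Compounds were diluted in DMSO (0.5% final), applied in triplicate for 5 min, then washed out with PBS. After medium removal, cells were irradiated on ice for 5 min at 365 nm (1.5 J/cm²) and then kept 72 h at 37 °C. Viability was read by MTT at 540 nm and expressed relative to 0.5% DMSO controls given the same treatment. EC50 is the concentration killing 50%, as the mean ± SD of at least three experiments.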

[11] = tested on: MCF7; assay: Cell cycle arrest in human MCF7 cells assessed as accumulation at subG1 phase at EC25 after 24 hrs under UV-irradiation by propidium iodide staining-based flow cytometric analysis (reference value: 4.8%); assay type: functional
[12] = tested on: MCF7; assay: Cell cycle arrest in human MCF7 cells assessed as accumulation of cells at subG1 phase at EC50 after 24 hrs under UV-irradiation by propidium iodide staining-based flow cytometric analysis (reference value: 4.8%); assay type: functional
[13] = tested on: MCF-10A; assay: Phototoxicity against human MCF10A cells preincubated for 5 mins followed by compound washout and subsequent UV irradiation at 1.5 J/cm2 for 5 mins measured after 72 hrs by MTT assay; assay type: cell-based; conditions: light or radiation study; outline: as §3
[14] = Dark toxicity against human MCF7 cells preincubated for 5 mins followed by compound washout and measured after 72 hrs by MTT assay; assay type: cell-based; outline: as §2
[15] = tested on: MCF7; assay: Cell cycle arrest in human MCF7 cells assessed as accumulation at S phase at EC25 after 24 hrs under UV-irradiation by propidium iodide staining-based flow cytometric analysis (reference value: 24.7%); assay type: functional

SMILES: COc1ccc(-c2nc3c(nc(C)c4ccc(-c5ccccc5)nc43)o2)cc1
- selectivity ratio [1]: 86
- CC50 at 72 h [2]: > 50 µM
- Activity [3]: 43.1%
- selectivity ratio [4]: 72
- Ratio CC50/EC50 [5]: >5000
- Drug uptake [6]: Active
- Activity [7]: 227%
- CC50 at 72 h [8]: > 50 µM
- selectivity ratio [9]: 79
- EC50 [10]: 0.011 µM
- Activity [11]: 4.3%
- Activity [12]: 4.4%
- EC50 [13]: 0.864 µM
- CC50 at 72 h [14]: > 50 µM
- Activity [15]: 24.8%

Reference: ChEMBL document CHEMBL4325899, “Synthesis and photocytotoxic activity of [1,2,3]triazolo[4,5-h][1,6]naphthyridines and [1,3]oxazolo[5,4-h][1,6]naphthyridines” (Eur J Med Chem, 2019)
